The values that follow come from ChEMBL document CHEMBL4699588, “Structure-Activity Relationships of Noncovalent Immunoproteasome β5i-Selective Dipeptides” (J Med Chem, 2020).

The species named for assay [1] is Homo sapiens. Briefly: Selectivity index, ratio of IC50 for inhibition of human constitutive 20S proteasome beta 5 chymotrypsin-like activity to IC50 for inhibition of human 20S immunoproteasome beta 5 chymotrypsin-like activity.
For assay [2], the target named is T1, Proteasome Macropain subunit MB1 (Homo sapiens, UniProt P28074).
T1 sequence (P28074 whole entry): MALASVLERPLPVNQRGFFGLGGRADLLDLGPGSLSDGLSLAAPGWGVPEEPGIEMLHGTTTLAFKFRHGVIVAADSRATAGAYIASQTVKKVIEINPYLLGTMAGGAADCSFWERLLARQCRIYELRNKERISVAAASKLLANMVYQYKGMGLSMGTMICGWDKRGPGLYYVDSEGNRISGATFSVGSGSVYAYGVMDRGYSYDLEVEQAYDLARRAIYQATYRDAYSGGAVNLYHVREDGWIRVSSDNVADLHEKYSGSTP
Briefly: Inhibition of human constitutive 20S proteasome beta 5 chymotrypsin-like activity. In outline: (§1)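 Purified human proteasomes were used in a 96-well format assay: immunoproteasome i-20S from PBMC and constitutive c-20S from red blood cells. The readout was fluorogenic AMC peptide substrate cleavage on a plate reader, and IC50 values were determined from it.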

Assay [3] can be described thus: Inhibition of anti-CD3 antibody-stimulated T cell proliferation in human PBMCs. Type of assay: functional, tissue-based. Conditions: PBMC.
Assay [4] concerns the target proteasome subunit beta type-6, β1c, PSMB6 (Homo sapiens) (UniProt P28072). Kind of assay: Inhibition of human 20S constitutive proteasome beta 1 at 33.3 uM relative to control.
The target in assay [5] is proteasome subunit beta type-7, β2c, PSMB7 (Homo sapiens) (UniProt Q99436). Briefly: Inhibition of human 20S constitutive proteasome beta 2 at 33.3 uM relative to control.
The species named for assay [6] is Homo sapiens. Briefly: Inhibition of alpha-chymotrypsin (unknown origin) at 11.1 to 100 uM. Particulars: dose 11.1-100 µM.
Assay [7] deals with T2, Proteasome subunit beta type-10 (Homo sapiens) (UniProt P40306).
T2 sequence (whole entry): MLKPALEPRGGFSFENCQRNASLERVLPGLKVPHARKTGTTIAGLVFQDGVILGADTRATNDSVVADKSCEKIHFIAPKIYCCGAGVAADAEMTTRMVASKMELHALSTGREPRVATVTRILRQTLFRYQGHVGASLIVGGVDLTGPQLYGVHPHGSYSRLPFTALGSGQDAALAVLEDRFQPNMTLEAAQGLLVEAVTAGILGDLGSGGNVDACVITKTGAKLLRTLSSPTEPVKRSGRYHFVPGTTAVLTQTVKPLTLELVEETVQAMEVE
Kind of assay: Inhibition of human 20S immunoproteasome beta 2 at 33.3 uM relative to control.

Assay [8] has as its target T3, Proteasome subunit beta type-9 (Homo sapiens) (UniProt P28065).
T3 sequence (whole entry): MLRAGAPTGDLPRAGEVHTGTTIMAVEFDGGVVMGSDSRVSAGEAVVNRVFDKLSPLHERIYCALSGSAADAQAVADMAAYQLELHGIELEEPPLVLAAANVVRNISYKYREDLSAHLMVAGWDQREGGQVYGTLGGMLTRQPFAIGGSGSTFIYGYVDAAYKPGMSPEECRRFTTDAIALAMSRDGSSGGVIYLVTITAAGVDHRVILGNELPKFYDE
Briefly: Inhibition of human 20S immunoproteasome beta 1 at 33.3 uM relative to control.

The target in assay [9] is Procathepsin L (Homo sapiens) (UniProt P07711). Kind of assay: Inhibition of cathepsin L (unknown origin) at 11.1 to 100 uM. Conditions: dose 11.1-100 µM.
For the next assay, the target named is Trypsin (Homo sapiens) (UniProt P07477+P07478+P35030). Briefly: Inhibition of trypsin (unknown origin) at 11.1 to 100 uM. Particulars: dose 11.1-100 µM.
Assay [10] has as its target T4, Proteasome subunit beta type-8 (Homo sapiens, UniProt P28062).
T4 sequence (P28062 whole entry): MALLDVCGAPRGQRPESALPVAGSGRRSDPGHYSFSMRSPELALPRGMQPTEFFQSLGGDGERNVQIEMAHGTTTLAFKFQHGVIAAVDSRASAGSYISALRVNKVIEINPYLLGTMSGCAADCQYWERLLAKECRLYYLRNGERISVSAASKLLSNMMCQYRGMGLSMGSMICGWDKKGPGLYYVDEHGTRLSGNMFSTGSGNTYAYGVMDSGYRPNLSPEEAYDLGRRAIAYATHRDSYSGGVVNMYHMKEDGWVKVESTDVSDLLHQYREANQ
Briefly: Inhibition of human 20S immunoproteasome beta 5 chymotrypsin-like activity. In outline:
as §1

The target in assay [11] is T4, Proteasome subunit beta type-8. Kind of assay: Inhibition of human 20S immunoproteasome beta 5 chymotrypsin-like activity in human KARPAS-1106P cells incubated for 2 hrs by proteasome-Glo assay. It counts as cell-based.

The source made the active and inactive calls. No cut-off for these calls is given here.

Chain of proteasome subunit beta type-6, β1c, PSMB6 (Homo sapiens) (P28072 whole entry, looked up): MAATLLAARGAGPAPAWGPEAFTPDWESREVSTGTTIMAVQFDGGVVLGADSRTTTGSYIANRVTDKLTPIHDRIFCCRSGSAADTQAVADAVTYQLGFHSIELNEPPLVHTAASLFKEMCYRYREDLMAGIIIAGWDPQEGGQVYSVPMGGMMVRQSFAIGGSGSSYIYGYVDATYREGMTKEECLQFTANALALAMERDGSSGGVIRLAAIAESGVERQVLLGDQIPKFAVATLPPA
Chain of Procathepsin L (Homo sapiens) (P07711 114-333 limits assumed): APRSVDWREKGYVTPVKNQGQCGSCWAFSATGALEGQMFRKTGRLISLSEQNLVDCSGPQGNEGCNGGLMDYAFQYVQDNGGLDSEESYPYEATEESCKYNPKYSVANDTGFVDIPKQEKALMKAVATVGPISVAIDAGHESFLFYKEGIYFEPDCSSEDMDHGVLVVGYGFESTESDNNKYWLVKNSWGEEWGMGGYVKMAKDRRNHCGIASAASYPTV
Chain of proteasome subunit beta type-7, β2c, PSMB7 (Homo sapiens) (Q99436 whole entry, looked up): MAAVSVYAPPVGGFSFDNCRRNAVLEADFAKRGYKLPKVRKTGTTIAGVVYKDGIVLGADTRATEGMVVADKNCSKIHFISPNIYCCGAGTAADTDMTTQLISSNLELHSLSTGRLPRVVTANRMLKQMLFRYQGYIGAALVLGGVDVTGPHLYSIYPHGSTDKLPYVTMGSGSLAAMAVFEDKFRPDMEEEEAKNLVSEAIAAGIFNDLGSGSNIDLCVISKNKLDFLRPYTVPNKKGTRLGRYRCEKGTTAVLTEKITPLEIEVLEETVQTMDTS

For `COC[C@H](NC(=O)[C@H](CC(=O)N1CCC1)NC(=O)CCc1ccccc1)C(=O)NCc1cccc2ccccc12`, in the assay filed under Homo sapiens [1], the Ratio IC50 is greater than 7. In addition, the IC50 (as a rule, the concentration that gives 50% inhibition) in [2] was greater than 100000 nM.

Consider `COC[C@H](NC(=O)[C@H](CC(=O)NC(C)(C)C)NS(=O)(=O)c1ccc(C)cc1)C(=O)NCc1ccc(F)c2ccccc12`, for which it took 73 nM to reach a half-maximal effect in [3] (EC50). For the same molecule, the inhibition in assay [4], in assay [5], in [7] and in assay [8] was less than 50% each time. Further, the inhibition entry (in the assay listed under Homo sapiens [6]; in [9]; on Trypsin (Homo sapiens)) was “inactive” in each case.

With `C[C@H](NC(=O)[C@H](CC(=O)NOC(C)(C)C)NC(=O)CCc1ccccc1)C(=O)NCc1ccnc2ccccc12`, the Ratio IC50 in the assay filed under Homo sapiens [1] worked out at 23. For the same molecule, the IC50 in [10] was found to be 2620 nM; in assay [2] it was 59000 nM.

Take `COC[C@H](NC(=O)[C@H](CC(=O)NOC(C)(C)C)NC(=O)CCc1ccccc1)C(=O)NCc1cccc2c1NCCC2`: the Ratio IC50 in the assay listed under Homo sapiens [1] was found to be 54. Also, the IC50 in assay [10] came out at 501 nM; in assay [2], 27200 nM.

Consider `C[C@H](NC(=O)[C@H](CC(=O)NC(C)(C)C)NC(=O)C(=O)c1c[nH]c2ccccc12)C(=O)NCc1cccc2ccccc12`, for which it took 21 nM to reach a half-maximal effect in [3] (EC50). Further, the inhibition in assay [4], in [5], in [7] and in [8] was less than 50% throughout. The inhibition result (in the assay listed under Homo sapiens [6]; in assay [9]) was “Active” in each case. In addition, on Trypsin (Homo sapiens), the inhibition (in general, the relative decrease from the control value, in per cent) was “inactive”.

On to `COC[C@H](NC(=O)[C@H](CCC(=O)NC(C)(C)C)NS(=O)(=O)c1ccc(C)cc1)C(=O)NCc1ccc(F)c2ccccc12`, for which the EC50 (commonly the concentration giving half of the maximal effect) in [3] was 18 nM. Besides, the inhibition in [4], in assay [5], in assay [7] and in assay [8] was less than 50% each time. In addition, the inhibition entry (in the assay listed under Homo sapiens [6]; in [9]; at Trypsin (Homo sapiens)) was “inactive” throughout.

As for `COC[C@H](NC(=O)[C@H](CC(=O)NOC(C)(C)C)NC(=O)CCc1ccccc1)C(=O)NCc1cccc(OC)c1OC`, the Ratio IC50 in the assay filed under Homo sapiens [1] worked out at 2. Also, the figures for the IC50 in assay [10] and in assay [2] were 479 nM and 980 nM, respectively.

In [3], `Cc1ccc(S(=O)(=O)N[C@@H](CCC(=O)NC(C)(C)C)C(=O)N[C@@H](C)C(=O)NCc2ccc(F)c3ccccc23)cc1` gave an EC50 of 39 nM. Also, the inhibition in assay [4], in assay [5], in assay [7] and in assay [8] was less than 50% in each case. Also, the inhibition entry (in the assay filed under Homo sapiens [6]; in assay [9]; on Trypsin (Homo sapiens)) was “inactive” in each case.

As for `C[C@H](NC(=O)[C@H](CCC(=O)NC(C)(C)C)NC(=O)CCc1ccccc1)C(=O)NCc1ccc(F)c2ccccc12`, the half-inhibitory concentration (IC50) in assay [11] is 39 nM; in [10], 1.6 nM. The EC50 in assay [3] was 44 nM. For the same molecule, the inhibition in assay [4], in assay [5], in assay [7] and in [8] was less than 50% each time. Besides, the inhibition entry (in the assay filed under Homo sapiens [6]; in [9]; on Trypsin (Homo sapiens)) was “inactive” throughout.

Take `C[C@H](NC(=O)[C@H](CC(=O)NOC(C)(C)C)NC(=O)CCc1ccccc1)C(=O)NCc1cccc2[nH]ccc12`: the Ratio IC50 in the assay listed under Homo sapiens [1] was determined as 6. In addition, the IC50 in [10] is 28.4 nM; in assay [2] it was 170 nM.

Turning to `COC[C@H](NC(=O)[C@H](CC(=O)N(C)C)NC(=O)CCc1ccccc1)C(=O)NCc1cccc2ccccc12`, the Ratio IC50 in the assay filed under Homo sapiens [1] is greater than 9. The molecule also gave an IC50 in assay [2] greater than 100000 nM.

Take `C[C@H](NC(=O)[C@H](CC(=O)NOC(C)(C)C)NC(=O)CCc1ccccc1)C(=O)NCc1cccc2ncccc12`: in the assay filed under Homo sapiens [1], the Ratio IC50 was 11. The results for the IC50 in assay [10] and in assay [2] were 1160 nM and 12700 nM, respectively.

As for `COC[C@H](NC(=O)[C@H](CC(=O)N1CCCCC1)NC(=O)CCc1ccccc1)C(=O)NCc1cccc2ccccc12`, the Ratio IC50 in the assay listed under Homo sapiens [1] is 58.

Take `Cc1cc(C(=O)N[C@@H](CCC(=O)NC(C)(C)C)C(=O)N[C@@H](C)C(=O)NCc2ccc(F)c3ccccc23)no1`: in assay [3], a half-maximal effect (EC50) was put at 73 nM. Also, the inhibition in assay [4], in [5], in assay [7] and in assay [8] was less than 50% in each case. In addition, the inhibition entry (in the assay listed under Homo sapiens [6]; in assay [9]; at Trypsin (Homo sapiens)) was “inactive” throughout.

Turning to `CCN(CC)C(=O)C[C@H](NC(=O)CCc1ccccc1)C(=O)N[C@@H](COC)C(=O)NCc1cccc2ccccc12`, the Ratio IC50 in the assay listed under Homo sapiens [1] was determined as 8.

Turning to `COC[C@H](NC(=O)CCc1ccccc1)C(=O)N[C@@H](C)C(=O)NCc1cccc2ccccc12`, the Ratio IC50 in the assay filed under Homo sapiens [1] is greater than 5. The IC50 was 21700 nM in assay [10] and greater than 100000 nM in assay [2].

`COC[C@H](NC(=O)[C@H](CC(=O)NOC(C)(C)C)NC(=O)CCc1ccccc1)C(=O)NCc1cccc(OC)c1`: the Ratio IC50 in the assay listed under Homo sapiens [1] was found to be 7. Besides, the IC50 came to 14.4 nM in [10] and 101 nM in assay [2].

With `COC[C@H](NC(=O)[C@H](CC(=O)N1CCCC1)NC(=O)CCc1ccccc1)C(=O)NCc1cccc2ccccc12`, the Ratio IC50 in the assay filed under Homo sapiens [1] is 28.

Regarding `COC[C@H](NC(=O)[C@H](CC(=O)NOC(C)(C)C)NC(=O)CCc1ccccc1)C(=O)NCc1cccc2cccnc12`, the Ratio IC50 in the assay listed under Homo sapiens [1] stood at 12. In addition, the IC50 came out at 83.7 nM in assay [10] and 1040 nM in assay [2].

As for `COC[C@H](NC(=O)[C@H](CC(=O)NC(C)(C)C)NC(=O)CCc1ccccc1)C(=O)NCc1cccc2ccccc12`, in the assay listed under Homo sapiens [1], the Ratio IC50 is 71.

As to `NC(=O)C[C@H](NC(=O)CCc1ccccc1)C(=O)N[C@@H](Cc1ccc(F)cc1)C(=O)NCc1cccc2ccccc12`, in the assay filed under Homo sapiens [1], the Ratio IC50 is greater than 2.8. In [2], the IC50 is greater than 100000 nM.

Turning to `COC[C@H](NC(=O)[C@H](CC(=O)NC(C)(C)C)NC(=O)c1cc(C)on1)C(=O)NCc1cccc2ccccc12`, the Ratio IC50 in the assay filed under Homo sapiens [1] came to 274.
